Sampled rows, rich in hits. Any-hit rate of the full collection: about 4.5%.
M18AAP inhibitor = PfM18AAP inhibitors, malaria aminopeptidase, primary screen, biochemical, QFRET, recombinant enzyme; 290,000 tested, 1.2% active; inhibition, % at 7.35 µM; H-Glu-NHMec fluorogenic cleavage;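 active = inhibition above the campaign mean inhibition over all tested compounds plus 3 SD, cut at about 28% in these data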
CHOP inhibitor = inhibitors of CHOP promoter induction, primary screen, cell-based, unfolded protein response, luciferase reporter | CHO-K1 CHOP-promoter luciferase, tunicamycin-induced, 15-18 h | 220,000 tested, 3.8% active | AID 2732, 2010 | inhibition, % at 10 µM;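 active = compounds that reduced the stress-induced luciferase reporter signal by more than about 70% of percent inhibition, limit read from the data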
UPR CHOP act = activators of apoptotic CHOP UPR arm, primary screen, cell-based, CHO-CHOP luciferase reporter, luminescence, uHTS. UPR activation; percent of tunicamycin response over DMSO baseline. activation, % at 10 µM. 330,000 tested, 0.34% active. AID 449763, 2010;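 active = at 10 µM dose, activation of 40% or more, normalized to positive control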
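System: CHO CHOP reporter cells. Amount: 500 cells per well. Buffer or medium: F12 medium, 10% FBS. Compound dosing: one dose, 10 µM in 0.5% DMSO. Incubation: 6 h compound exposure at 37 °C after overnight seeding. Technique: Steady-Glo luciferase luminescence. Benchmarks: tunicamycin and DMSO controls.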
p97 ATPase inh = inhibitors of human p97 ATPase, primary screen, biochemical; Transitional endoplasmic reticulum ATPase (Homo sapiens), P55072; inhibition, % at 8 µM; recombinant p97 ATPase, Kinase-Glo ATP luminescence, 3 h; 220,000 tested, 0.42% active; in the data active = inhibition above about 15%
Target sequence (P55072 whole entry, looked up): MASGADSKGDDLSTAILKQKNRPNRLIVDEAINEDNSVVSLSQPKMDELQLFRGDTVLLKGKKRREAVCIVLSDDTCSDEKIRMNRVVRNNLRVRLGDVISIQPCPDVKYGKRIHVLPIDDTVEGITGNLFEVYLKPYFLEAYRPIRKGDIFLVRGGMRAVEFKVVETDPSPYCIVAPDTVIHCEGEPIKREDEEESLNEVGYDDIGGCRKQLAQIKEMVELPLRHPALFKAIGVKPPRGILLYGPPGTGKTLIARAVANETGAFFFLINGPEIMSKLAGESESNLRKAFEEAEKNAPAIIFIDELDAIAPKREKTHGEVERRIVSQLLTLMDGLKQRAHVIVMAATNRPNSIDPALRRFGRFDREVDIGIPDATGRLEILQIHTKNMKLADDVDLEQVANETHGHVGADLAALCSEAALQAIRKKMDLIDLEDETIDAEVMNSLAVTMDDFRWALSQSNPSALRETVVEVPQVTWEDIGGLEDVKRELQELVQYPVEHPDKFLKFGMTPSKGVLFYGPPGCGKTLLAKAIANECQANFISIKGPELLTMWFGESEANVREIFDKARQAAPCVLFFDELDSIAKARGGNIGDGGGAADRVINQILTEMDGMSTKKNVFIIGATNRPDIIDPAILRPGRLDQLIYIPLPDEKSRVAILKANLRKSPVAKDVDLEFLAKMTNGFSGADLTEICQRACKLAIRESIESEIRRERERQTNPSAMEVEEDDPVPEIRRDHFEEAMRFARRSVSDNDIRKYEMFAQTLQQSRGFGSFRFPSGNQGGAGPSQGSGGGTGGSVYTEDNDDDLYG
NS3 helicase inh = inhibitors of HCV NS3 helicase, primary screen, biochemical, Cy5 molecular beacon fluorescence | Hepatitis C virus NS3 helicase | NS3 helicase DNA unwinding | inhibition, % at 10.9 µM | 290,000 tested, 0.56% active | AID 1800, 2009;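 active = inhibition above the mean of all tested compounds plus 3 SD, set per campaign, cut at about 35% in these data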
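Compound dosing – single dose, 10.9 µM nominal final, DMSO 0.8% final · System – NS3 helicase fragment of HCV · Buffer or medium – MOPS pH 6.5, MgCl2, DTT, Tween20, BSA · Signal – Cy5 beacon fluorescence read at start and 1 h · Also added – annealed dual-labelled DNA beacon duplex, ATP-started · Schedule – 1 h at 25 °C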
XBP1 UPR activ = activators of adaptive XBP1 UPR arm, primary screen, cell-based, CHO-XBP1 luciferase reporter, luminescence, uHTS | AID 463104, 2010 | 330,000 tested, 0.33% active | activation, % at 20 µM | IRE1-XBP1 UPR activation; percent of tunicamycin response, DMSO as zero;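 active = versus positive control, 20 µM dose yields 30% or more activation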
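Signal: luciferase luminescence; Assay system: CHO-XBP1 luciferase reporter cells; Amount: one thousand reporter cells per well; Dosing: 20 µM single concentration, DMSO 1%; Benchmarks: high control tunicamycin 10 µg/mL final, low control DMSO vehicle only; Schedule: 6 h compound exposure at 37 °C, 5% CO2; Evaluation: percent activation relative to tunicamycin reference.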
p97 inh conf = p97 ATPase inhibitors, retest, confirmation, biochemical. shares compounds with p97 ATPase inh. recombinant p97 ATPase, Kinase-Glo ATP luminescence. inhibition, % at 8 µM. 760 tested, 44% active. AID 1517, 2009;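 active = percent inhibition of p97 ATPase above a set limit, the primary screen's mean plus 3 SD, cut at about 15% in these data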
Of the large screens only hits and unclear results are named; the others gave an inactive call (follow-up assays come after a bar, where shown).

O=C1C=C(Nc2ccccc2C(=O)O)c2ccccc2C1=O	p97 ATPase inh 23 | p97 inh conf 21
Clc1ccccc1C1CC(c2ccccc2)=Nc2ccccc2N1 (configuration not stated)	p97 ATPase inh 15 | p97 inh conf inactive
COc1ccccc1NC(=O)CN1CCC(C(=O)c2ccc(F)cc2)CC1	none
C=CCn1c(NC(=O)c2ccc(Br)o2)c(S(=O)(=O)c2ccccc2)c2nc3ccccc3nc21	p97 ATPase inh 20 | p97 inh conf inactive
O=c1cc(-c2ccc(O)c(-c3c(O)cc(O)c4c(=O)cc(-c5ccc(O)cc5)oc34)c2)oc2cc(O)cc(O)c12	p97 ATPase inh 41 | p97 inh conf 64
S=c1[nH]nc(COc2ccccc2)n1/N=C/C=C/c1ccccc1	none
COc1ccc(CNc2ncnc3c2[nH]c2ccccc23)cc1	p97 ATPase inh 16 | p97 inh conf 20
CCOC(=O)c1cccc(NC(=O)CCc2nc(-c3ccc(C)cc3)no2)c1	none
O=C(COc1ccccc1)Nc1nnc(-c2ccc3c(c2)CCCC3)o1	none
O=C(O)c1ccc(S(=O)(=O)N(Cc2ccccc2)Cc2ccccc2)cc1	none (no result: CHOP inhibitor, p97 ATPase inh)
C/C(=N\NC(=O)c1cccc(F)c1)c1ccc(Br)s1	p97 ATPase inh 19 | p97 inh conf inactive
Cn1cc(C(N)=O)c2ccccc21	none
CCN(CC)CCNC(=O)CNC(=O)c1nn(-c2ccc(OC)c(OC)c2)c(=O)c2ccccc12	none (no result: CHOP inhibitor, p97 ATPase inh)
Cc1c(N=C2C=C(Br)C(=O)C(Br)=C2)c(=O)n(-c2ccccc2)n1C	p97 ATPase inh 27 | p97 inh conf inactive
CCCn1nnc(NC(=O)/C=C/c2ccccc2)n1	none
Cc1ccc(NC(=O)c2cc3c(s2)CCCC3)cc1S(=O)(=O)Nc1ccccc1Cl	none
N#C/C(=C(/O)CSc1ccccn1)c1nc2ccccc2s1	none
Brc1cnc2nc(SCc3nc4ccccc4[nH]3)[nH]c2c1	none
CCOC(=O)/C(C(N)=NCCO)=C(/O)c1ccccc1	p97 ATPase inh 24 | p97 inh conf inactive
OC(CNCCC1C=Nc2ccccc21)Cn1c2ccc(Cl)cc2c2cc(Cl)ccc21 (configuration not stated)	CHOP inhibitor 109, p97 ATPase inh 26 (no result: UPR CHOP act, XBP1 UPR activ) | p97 inh conf 26
Cc1csc2c(=O)sc(NC(=O)c3ccc(F)cc3Cl)nc12	p97 ATPase inh 17 | p97 inh conf 19
Cc1noc(C)c1COc1ccc(C(=O)Nc2nnc(CC(C)C)s2)cc1	none (no result: M18AAP inhibitor, CHOP inhibitor, p97 ATPase inh, NS3 helicase inh)
CC(C)[C@H](NC(=O)Nc1ccccc1F)C(=O)O	p97 ATPase inh 15 | p97 inh conf inactive
CC(C)c1nc2sc3ccccc3c(=O)c2c(=O)n1Cc1ccccc1	none
O=C(CC1Sc2ncnn2C1=O)Nc1ccccc1 (configuration not stated)	p97 ATPase inh 16 | p97 inh conf inactive
CC(C)c1ccc(NC(=O)C(c2ccccc2)N2CC(=O)Nc3ccccc32)cc1 (configuration not stated)	p97 ATPase inh 15 | p97 inh conf inactive
CCOC(=O)c1cnc(SC)nc1N	none
Cn1nnc2cc(C(=O)N3CCSCC3)ccc21	p97 ATPase inh 17 | p97 inh conf inactive
c1ccc(-c2nnc(-c3ccccc3)c(-c3c[nH]c4ccccc34)n2)cc1	none
C=CCNC(=O)C1CC1(c1cccc(C)c1)c1cccc(C)c1 (configuration not stated)	none (no result: M18AAP inhibitor, CHOP inhibitor, p97 ATPase inh, NS3 helicase inh)
Nc1nc2n(n1)C(c1cccc(Br)c1)CC(c1ccc(F)cc1)N2 (configuration not stated)	none
Cc1cccc(NC(=O)CN(CC2CCCO2)C(=O)c2cc3ccccc3o2)c1C (configuration not stated)	none (no result: M18AAP inhibitor, CHOP inhibitor, p97 ATPase inh, NS3 helicase inh)
O=C1CCN2C=Nc3cccc4ccc1c2c34	p97 ATPase inh 26 | p97 inh conf inactive
CC(=O)Nc1sc(N/N=C\c2ccc(O)cc2)nc1-c1cccs1	p97 ATPase inh 16 | p97 inh conf 23
N#CC1=C(SCC(=O)Nc2ccc(C(=O)O)cc2)NC(=O)CC1c1ccco1 (configuration not stated)	p97 ATPase inh 17 | p97 inh conf inactive
Cc1ccccc1C(=O)Nc1nc2c(C)csc2c(=O)s1	p97 ATPase inh 39 | p97 inh conf 37
N#Cc1c(N(CCO)CCO)nc(N)c2c(N)nc3c(c12)CC(=O)N3CC1CCCO1 (configuration not stated)	p97 ATPase inh 26 | p97 inh conf inactive
CCOC(=O)CC1COc2ccccc2N1C(=O)c1cccc([N+](=O)[O-])c1 (configuration not stated)	none (no result: CHOP inhibitor, p97 ATPase inh)
O=C(CCc1ccccc1)NC(c1cccs1)c1cc(Cl)c2cccnc2c1O (configuration not stated)	CHOP inhibitor 89, p97 ATPase inh 19 (no result: UPR CHOP act, XBP1 UPR activ) | p97 inh conf inactive
O=C(O)CC(NC(=O)c1ccncc1)c1ccccc1 (configuration not stated)	none
O=C(Nc1ccc(Cl)cn1)C1C(c2ccccc2)C1(Cl)Cl (configuration not stated)	p97 ATPase inh 17 | p97 inh conf 23
CCOc1ccc(-c2cc(N3C(=O)Nc4ccccc4N3O)n[nH]2)cc1	p97 ATPase inh 17 | p97 inh conf inactive
CC1CCN(CCc2nc3cc(NC(=O)COc4ccc([N+](=O)[O-])cc4)ccc3n2C)CC1	none (no result: CHOP inhibitor, p97 ATPase inh)
O=C(CCN1C(=O)/C(=C/c2ccc(Cl)cc2)SC1=S)Nc1cccnc1	none (no result: CHOP inhibitor, p97 ATPase inh)
C[n+]1cccc2c(Br)ccc([O-])c21	p97 ATPase inh 45 | p97 inh conf inactive
COc1ccccc1N1CCN(C(=O)C(=O)c2c(C)[nH]c3ccccc23)CC1	none (no result: CHOP inhibitor, p97 ATPase inh)
CSC1=NC(=O)/C(=C\c2cccc3ccccc23)S1	CHOP inhibitor 103, p97 ATPase inh 15 | p97 inh conf inactive
C=C(C)C1CC=C(C)/C(=N/NC(=O)COc2cccc(C)c2)C1 (configuration not stated)	none
COc1ccc(C2(C(=O)Nc3ccc(C)cc3)CCOCC2)cc1	none
Cc1ccc(S(=O)(=O)N2CCOCC2)cc1C(=O)Nc1ccc(-c2cn3ccsc3n2)cc1	p97 ATPase inh 17 | p97 inh conf 21
CC(C)COc1nc2ccccc2c(=O)n1OCC(=O)O	none
CC(=O)c1ccc2cccc3c2c1N=CN3C	p97 ATPase inh 32 | p97 inh conf inactive
Cc1cc(C)c(OCC(=O)Nc2ccccc2N2CCCCC2)c(C)c1	none (no result: M18AAP inhibitor, CHOP inhibitor, p97 ATPase inh, NS3 helicase inh)
COc1ccc2nc(C)cc(SCC(=O)NNC(=O)COc3ccccc3)c2c1	p97 ATPase inh 15 | p97 inh conf inactive
O=S(=O)(NCc1ccccc1)[C@@H]1CC2C=CC1C2 (some centres not stated)	none (no result: M18AAP inhibitor, CHOP inhibitor, p97 ATPase inh, NS3 helicase inh)
